From paper PMC8442886 (Science Advances, 2021)
Starred links: 1 amine or outer side, 2 acyl side, 3 side chain; linkers in the order of their positions; H or OH if unused. Positions of bridges follow the written chain, without caps; N, C: chain ends. Non-standard residues stand in square brackets, D forms with d. Residues, ends and D or L forms follow the SMILES beside them. No end group written: not given here. *: point of attachment. X1 = NC(=O)CC[C@@H]1NC(=O)[C@H](CO)N=C1N[C@@H](CO)C(=O)*; X2 = NC(=O)C[C@H](N[*:1])c1nc(C(=O)[*:2])cs1; X4 = NC(=O)C[C@H](N[*:1])c1nc(C(=O)[*:2])co1; X3 = O=C(c1csc([C@H](CO)N[*:1])n1)[*:2]

Key:
[1] = test system: E. coli ΔsbmA cells (JW0368) expressing SbmA mutants; type: cell-based, Escherichia coli; settings: for antibiotic sensitivity of cells carrying SbmA Tyr116 mutation: Tyr116 (potential periplasmic gate) mutant
BacA = molecular target: T1, BacA (Rhizobium meliloti, UniProt Q08120); assay: Microscale thermophoresis; type: binding, Sinorhizobium meliloti; settings: BacA-ND complex; MST
T1 sequence (Q08120 1-420): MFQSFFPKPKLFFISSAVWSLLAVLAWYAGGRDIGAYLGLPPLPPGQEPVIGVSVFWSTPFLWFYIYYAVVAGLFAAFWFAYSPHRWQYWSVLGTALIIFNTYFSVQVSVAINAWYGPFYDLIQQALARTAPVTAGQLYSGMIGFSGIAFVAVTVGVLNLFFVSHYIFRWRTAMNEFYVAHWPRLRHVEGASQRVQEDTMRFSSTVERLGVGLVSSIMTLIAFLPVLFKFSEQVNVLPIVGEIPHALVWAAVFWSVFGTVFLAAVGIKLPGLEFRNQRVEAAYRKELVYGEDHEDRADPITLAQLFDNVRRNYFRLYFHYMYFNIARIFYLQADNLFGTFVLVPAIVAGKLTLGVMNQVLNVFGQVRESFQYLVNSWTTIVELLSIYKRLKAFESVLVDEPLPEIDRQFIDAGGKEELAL
Procedure, shortened: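 Purified protein mixed into DDM-solubilized lipid (7.5 mM lipid, 33 mM DDM) for 30 min at 28°C. Alexa Fluor 647–labeled MSP1E3D1 (S22C/A121C) added, then Amberlite XAD-2 overnight at 28°C, and nanodiscs purified by SEC. Labeled nanodiscs (20 nM) incubated 15 min in the dark with test compound in 20 mM K-Hepes pH 8, 150 mM KCl, 0.005% Tween 20 (DMSO 1.25% final). Kd from a 1:1 fit of the MST signal, three independent measurements.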

[2] = molecular target: Escherichia coli inner membrane transporter SbmA (E. coli) (UniProt P0AFY6); assay: MST
cryo-EM structure [3] = molecular target: the molecule itself; assay: cryo-EM structure
cryo-EM structure [4] = molecular target: the molecule itself; assay: cryo-EM structure; remark: listed apart in the source

CC(C)C[C@H](NC(=O)CNC(=O)CNC(=O)[C@@H](NC(=O)c1csc([C@H](CC(N)=O)NC(=O)[C@H](C)NC(=O)[C@H](CO)NC(=O)c2coc([C@H](CC(N)=O)NC(=O)[C@H](CO)NC(=O)c3csc([C@H](CO)NC(=O)[C@H](C)NC(=O)c4csc([C@H](CC(N)=O)NC(=O)CNC(=O)[C@@H]5CCCN5C(=O)[C@H](CO)NC5=N[C@@H](CO)C(=O)N[C@H]5CCC(N)=O)n4)n3)n2)n1)[C@@H](C)O)C(=O)O [KLB, klebsazolicin] (X1-PG[X2]A[X3]S[X4]SA[X2]TGGL-OH; C-terminus assumed)
antibiotic sensitivity of cells carrying SbmA Tyr116 mutation [1]: resistant

bleomycin
Kd (BacA): 19 ± 11 nM | antibiotic sensitivity of cells carrying SbmA Tyr116 mutation [1]: slightly increased sensitivity | antibiotic sensitivity of cells carrying SbmA Tyr368Ala mutant ([1]; Tyr368Ala (first internal gate) mutant): additionally sensitized

microcin J25 (GGAGHVPEYFVGIGTPISFYG; lactam N-8; ends not checked; UniProt Q9X2V7 38-58, looked up) [MccJ25]
antibiotic sensitivity of cells carrying SbmA Tyr116 mutation [1]: resistant

klebsazolicin (peptide)
Kd [2]: 849 nM

B1: Escherichia coli inner membrane transporter SbmA (natural protein, E. coli)
chain: MFKSFFPKPGTFFLSAFVWALIAVIFWQAGGGDWVARITGASGQIPISAARFWSLDFLIFYAYYIVCVGLFALFWFIYSPHRWQYWSILGTALIIFVTWFLVEVGVAVNAWYAPFYDLIQTALSSPHKVTIEQFYREVGVFLGIALIAVVISVLNNFFVSHYVFRWRTAMNEYYMANWQQLRHIEGAAQRVQEDTMRFASTLENMGVSFINAIMTLIAFLPVLVTLSAHVPELPIIGHIPYGLVIAAIVWSLMGTGLLAVVGIKLPGLEFKNQRVEAAYRKELVYGEDDATRATPPTVRELFSAVRKNYFRLYFHYMYFNIARILYLQVDNVFGLFLLFPSIVAGTITLGLMTQITNVFGQVRGAFQYLINSWTTLVELMSIYKRLRSFEHELDGDKIQEVTHTLS
stoichiometry N (cryo-EM structure [3]): 2

B2: BacA from Sinorhizobium meliloti (natural protein, S. meliloti, UniProt Q08120 1-420, looked up)
chain: MFQSFFPKPKLFFISSAVWSLLAVLAWYAGGRDIGAYLGLPPLPPGQEPVIGVSVFWSTPFLWFYIYYAVVAGLFAAFWFAYSPHRWQYWSVLGTALIIFNTYFSVQVSVAINAWYGPFYDLIQQALARTAPVTAGQLYSGMIGFSGIAFVAVTVGVLNLFFVSHYIFRWRTAMNEFYVAHWPRLRHVEGASQRVQEDTMRFSSTVERLGVGLVSSIMTLIAFLPVLFKFSEQVNVLPIVGEIPHALVWAAVFWSVFGTVFLAAVGIKLPGLEFRNQRVEAAYRKELVYGEDHEDRADPITLAQLFDNVRRNYFRLYFHYMYFNIARIFYLQADNLFGTFVLVPAIVAGKLTLGVMNQVLNVFGQVRESFQYLVNSWTTIVELLSIYKRLKAFESVLVDEPLPEIDRQFIDAGGKEELAL
binding result (cryo-EM structure [4]): binds
